The nature of the data set: Toxicity liver stage against HepG2, at 10uM. Format: cell-based. The arrangement: test concentration 10 uM, cell line HepG2-A16-CD81EGFP. The note with it: human, HepG2-A16-CD81EGFP cells; read-out: INHIBITION
Summed up:
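Uninfected HepG2-A16-CD81EGFP cells, 3 × 10^3 per well, 1536-well, plated on prespotted compound at 10 μM final, parasite-free screening media added to match infected plates; puromycin 10 μM positive, DMSO 0.5% negative; run in parallel with 48 h PbLuc assay at 37 °C, 5% CO2; viability by CellTiter-Glo luminescence, normalized to controls.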
As for `Cn1cc(CN2CCOC[C@H]2c2nc(C(C)(C)C)co2)c2ccccc21`, the cytotoxicity at 10 µM was 1.21%. The figure for `O=C(CSC1=NS(=O)(=O)c2cc(F)ccc2N1)c1ccccc1` is -10.7%. For the compound `Oc1ccccc1CN1CCCCCC1c1cccs1` (configuration not stated), the cytotoxicity at 10 µM was -3.2%. The figure for `CCc1nnc2ccc(N3CCN(S(=O)(=O)c4ccc(C)s4)CC3)nn12` is 1.5%; for `Cc1ccc(-n2nnc(C(=O)NCC3CCCCC3)n2)cc1` it is -3.5%; for `C[C@H]1C[C@@H]2CCN(C(=O)c3ccncc3)C[C@H]2O1` it is -1.02%. The figure for `Cn1cc(CN2CC[C@H]3OCC[C@@H](C(=O)NC4CCCC4)[C@@H]3C2)cn1` is 0.835%. The value for `CN1CCc2c(C#N)c(NCc3ccncc3)n3cnnc3c2C1` was 10.8%.

Regarding `Cc1cs/c(=N\C(=O)Cn2nc(N3CCSCC3)ccc2=O)[nH]1`, the cytotoxicity at 10 µM was found to be 2.33%. The value for `Cc1nc(N2CCOCC2)nc2c1CN(C(=O)Cc1ccccn1)CC2` was -7.61%; that for `CCn1cc(CN(C)S(=O)(=O)c2ccc(C)c(C)c2)cn1` was 9.65%; that for `Cc1cccc2c1cnn2CCC(=O)NCC(=O)N(C)C` was 7.03%.

Turning to `COc1ccccc1-c1nccnc1C1CCN(C(C)=O)CC1`, the cytotoxicity at 10 µM was -1.69%.

For the compound `CCC(=O)N1CCCC(c2ncc3c(n2)CCN(C)C3)C1` (configuration not stated), the cytotoxicity at 10 µM is -8.77%. The figure for `CN1CCCCC12Cc1ccccc1CN(C(=O)c1ccccc1)C2` (configuration not stated) is 7.44%.

As for `CC1CS(=O)(=O)CCN1CCCc1ccc(C(F)(F)F)cc1` (configuration not stated), the cytotoxicity at 10 µM came to 0.715%.

Regarding `CCCC(C)CS(=O)(=O)NCCc1csc(N2CCCC2)n1` (configuration not stated), the cytotoxicity at 10 µM is 7.47%. The figure for `CCN1CCCCC1C(=O)N1CCC(OC2CCCC2)CC1` (configuration not stated) is -20.6%; for `Cc1nnc(CSc2n[nH]c(-c3ccccn3)n2)o1` it is 5.81%; for `CN(CC(N)=O)C(=O)CCCn1ccc2cc(Cl)ccc21` it is -2.13%. The figure for `O=C(c1ccoc1)N1CCC(NCc2cccnc2)CC1` is 8.21%; for `CCC(C)NC(=O)CN1CCC2(CC1)OCCO2` (configuration not stated) it is -4.92%. Turning to `CN(C)c1cccc(C2CCCN2S(N)(=O)=O)c1` (configuration not stated), the cytotoxicity at 10 µM is -5.44%. The figure for `CC(CNC(=O)c1cnccn1)Oc1cccc(Br)c1` (configuration not stated) is 1.25%; for `Cc1cc(C)n(C2CN(c3ncnc4[nH]ccc34)C2)n1` it is 6.59%. The figure for `Cc1ccccc1NS(=O)(=O)c1ccc(C(=O)O)cc1F` is 7.94%; for `O=C(CN1CCc2ccccc21)Nc1ccc(OC(F)F)cc1` it is 16.8%; for `COc1cccc(CNC(=O)c2nc3c(s2)CCN(C(C)=O)CC3)c1` it is -77.4%. The figure for `Cn1cnc(-c2cc(C(=O)N3CCOCC3)c3ccccn23)c1` is 4.79%; for `C[C@@H]1CN(C2Cc3ccccc3C2)CC[C@@]1(O)C1CCOCC1` it is -4.04%; for `O=C1CCC2(CCOC2)CN1Cc1nncn1CCc1ccccc1` (configuration not stated) it is -0.506%. Turning to `Cc1nc2c(c(NC3CC3)n1)CCN(C(=O)CCc1cccnc1)CC2`, the cytotoxicity at 10 µM is -9.1%. Turning to `O=C(NCC(F)F)c1ccc(S(=O)(=O)NCCc2c[nH]cn2)cc1`, the cytotoxicity at 10 µM is -1.99%. `C[C@H](NC(=O)c1cccc(CCC(C)(C)O)c1)C(N)=O`: the cytotoxicity at 10 µM was -0.511%.

In the case of `CNC(=O)[C@@H]1C[C@@H](NC(=O)CCCc2cccs2)CN1C1CCOCC1`, the cytotoxicity at 10 µM is -0.828%. The value for `Cc1ccccc1N1CCN(C(=O)c2cscn2)C(C)C1` (configuration not stated) was 0.403%; that for `COc1ncccc1C1CC(=O)Nc2cc(NS(C)(=O)=O)ccc21` (configuration not stated) was -8.1%; that for `O=c1[nH]c(-c2ccc(Cl)cc2)nc2c1CCNC2` was 4.42%.

On to `O=C(COc1cccc(F)c1)N1C[C@H](CO)C[C@H](CN2CCCC2)C1`, for which the cytotoxicity at 10 µM was determined as 1.76%.

As for `Cc1cc(C(F)(F)F)cc(N2CCC3(CCC(=O)N(CCO)C3)CC2)n1`, the cytotoxicity at 10 µM turned out to be 8.09%. The figure for `Cn1ccc2c(-c3nccc(N)n3)ccnc21` is -16%; for `CC1CN(Cc2nc(Cc3ccccc3F)no2)CCN1C` (configuration not stated) it is -7.44%; for `NC(=O)c1ccc(C2CCCN2C(=O)CCc2nc3ccccc3s2)s1` (configuration not stated) it is -8.8%.

On to `CCC(=O)NC(C)c1ccccc1C` (configuration not stated), for which the cytotoxicity at 10 µM is 0.245%. The value for `O=C(c1ccc2c(c1)CCC2)N1C[C@@H](CN2CCOCC2)[C@@H](CO)C1` was 20.7%; that for `CCCN1CCCn2nc(CNS(=O)(=O)c3ccc(C)cc3)cc2C1` was 1.6%. As for `Cc1cc(C)c2nc(CN3CCOC(CCO)C3)cc(O)c2c1` (configuration not stated), the cytotoxicity at 10 µM is -9.26%.

For the compound `CCN(c1ccc(C(=O)N2CCCC(C)C2)cc1)S(=O)(=O)CC` (configuration not stated), the cytotoxicity at 10 µM is -8.6%. The figure for `NC(=O)C1CCN(C(=O)CCn2ccc3cc(Br)ccc32)CC1` is -6.44%. The figure for `CC1CN(Cc2cnn(C)c2)CCN1c1ccc2nncn2n1` (configuration not stated) is 2.69%; for `CCc1nc(CN2CCN(C(=O)c3csnn3)CC2)cs1` it is -9.04%; for `CCCN(C)S(=O)(=O)N1CCCC1c1ccco1` (configuration not stated) it is -8.72%.

Regarding `CCOc1ccc(C(=O)N2CCCC(n3nc(C)nc3C)C2)cc1` (configuration not stated), the cytotoxicity at 10 µM is -4.34%. The figure for `COc1cc(C(=O)Nc2cn[nH]c2)ccc1C` is -7.33%. The value for `CC(OCC1CC1)C(=O)N1CCCN(c2ncccc2C#N)CC1` (configuration not stated) was -11.6%; that for `CN(CCC#N)C(=O)CN1CCCC1c1ccsc1` (configuration not stated) was -5.26%; that for `NC(=O)CN1CCCN(C(=O)Cc2ccc3c(c2)OCO3)CC1` was 2.96%. The figure for `CC(C)c1nc(C2CCCN2CC(=O)Nc2nncs2)no1` (configuration not stated) is -3.13%; for `CCc1n[nH]c(C2CN(C(=O)c3ncoc3C(C)C)CCO2)n1` (configuration not stated) it is -9.8%. On to `Cc1nc(CN2CCC(N(C)Cc3noc(C4CC4)n3)C2)oc1C` (configuration not stated), for which the cytotoxicity at 10 µM was -11.1%. The figure for `CN(C)c1ccnc(C2CCCN2)n1` (configuration not stated) is 1.76%; for `COc1ccccc1Cc1cncc(N2CC(C(=O)O)C2)n1` it is 2.71%. The figure for `CC1(C)CC(N(Cc2ccccc2)Cc2ncc[nH]2)CC(C)(C)N1` is 0.385%. The figure for `O=C(NC1CC1)[C@H]1CC[C@@H]2[C@@H](CCN2CCOCc2ccccc2)O1` is -115%.

As to `Cc1nnc(N2CCCC3(CN(Cc4ccncc4)CCO3)C2)o1` (configuration not stated), the cytotoxicity at 10 µM was -13.5%. The figure for `CN(Cc1cn2c(n1)CN(C1CCOC1)CC2)Cc1ccco1` (configuration not stated) is -2.15%; for `COCCN1CC[C@H](OC)[C@@H]1Cc1ccccc1` it is -0.675%. The figure for `O=C(C1CCOCC1)N1CCO[C@H]2[C@H](Oc3cccnc3)CC[C@@H]21` is 2.03%. The figure for `CCn1ncc2c1C(COC)CN(S(=O)(=O)N(C)C)C2` (configuration not stated) is 12.5%; for `CCOC[C@]12COC[C@H]1CN(Cc1ccc(F)c(F)c1)C2` it is -107%; for `CN(C)S(=O)(=O)N1CC[C@]2(C[C@@H](Oc3ncccc3F)CO2)C1` it is -67%. `COc1ccc(C2Nc3ccccc3N=C3CNC(=O)C32)cc1OC` (configuration not stated): the cytotoxicity at 10 µM is 5.56%.

Values taken from ChEMBL document CHEMBL4513216, “Probing the Open Global Health Chemical Diversity Library for Multistage-Active Starting Points for Next-Generation Antimalarials” (ACS Infect Dis, 2020).
